“And” between values parts separate entries of the source, which are not always exact repeats. Equal values may be shown once. Each block holds one compound with its values, some of them ahead of it.
Legend:
[1] = tested on: OPM1; assay: Luciferase viability assay, multiple myeloma line OPM1; type: cell-based, Human; details: 72 hours
In short: (§1)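 Myeloma cells stably transduced with firefly luciferase were exposed to test compound at 11 concentrations between 30 nM and 30 uM for 72 h. Luciferin substrate was then added and bioluminescence read. Signal was normalised to mock-treated wells (100%) and no-cell wells (0%). IC50 came from fitted dose-response curves.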

[2] = tested on: MCF7 xenografts; assay: MCF7 xenograft model; type: in vivo, nude mice
In short: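 One million MCF7 cells in Matrigel went subcutaneously on both flanks of 6-week-old NCR nude mice. After tumours reached 100 mm3, test compound at 3 mg/kg or 1:1 PBS:DMSO vehicle was given intraperitoneally on days 0, 2 and 4 (n=5 mice, 10 tumours). Caliper measurements every other day, mean volume with SEM. Treated tumours from three animals were Western blotted for signalling proteins.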

[3] = tested on: MCF7; assay: MTT cell proliferation assay, MCF7; type: cell-based; details: 72 hours
In short: (§2)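 Cells were plated at 2000 per well (MEFs) or 5000 per well (HeLa, MCF7) and left to attach overnight. Test compound at various concentrations was added, final DMSO 1%, for 72 h at 5% CO2. After 3 PBS washes, fresh medium with MTT reagent was added for 4 h at 37 °C in the dark, then detergent buffer. Absorbance was read at 570 nm. At least two independent experiments, each in triplicate.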

[4] = Animal toxicity study; type: in vivo, NSG mice
[5] = tested on: mouse embryonic fibroblasts (MEFs); assay: MTT cell proliferation assay in normal fibroblasts; type: cell-based; details: read-out: EC50, MEFs, 72 hours
In short: as §2

[6] = tested on: HeLa; assay: MTT cell proliferation assay, HeLa; type: cell-based; details: 72 hours
In short: as §2

[7] = Pharmacokinetics in mice; type: in vivo, NSG mice
In short: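 NSG mice (three per group) received test compound at 0.3, 1 or 3 mg/kg intraperitoneally in 1:1 DMSO:PBS, dosed twice weekly for 2 weeks. After the final dose, tail-vein blood was taken at 1, 3, 8 and 24 h. Plasma levels were measured by LC-MS, and pharmacokinetic parameters including terminal half-life were calculated.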

[8] = tested on: HeLa xenograft; assay: HeLa xenograft model; type: in vivo; details: 3 mg/kg, nude mice
In short: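 One million HeLa cells in Matrigel were injected subcutaneously on both flanks of 6-week-old NCR nude mice. Once tumours were established, test compound at 3 mg/kg or 1:1 PBS:DMSO vehicle was given intraperitoneally on days 2, 4 and 6 (n=5 mice, 10 tumours per group). Tumours were measured by caliper every other day and mean volumes plotted with SEM.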

[9] = target: Hsp70-Bag3 interaction (Homo sapiens, UniProt P0DMV8); assay: Co-immunoprecipitation of Hsp70 from HeLa cells, blotted for Bag3; type: cell-based; details: 50 μM
Hsp70-Bag3 interaction, sequence (P0DMV8 2-641 limits assumed): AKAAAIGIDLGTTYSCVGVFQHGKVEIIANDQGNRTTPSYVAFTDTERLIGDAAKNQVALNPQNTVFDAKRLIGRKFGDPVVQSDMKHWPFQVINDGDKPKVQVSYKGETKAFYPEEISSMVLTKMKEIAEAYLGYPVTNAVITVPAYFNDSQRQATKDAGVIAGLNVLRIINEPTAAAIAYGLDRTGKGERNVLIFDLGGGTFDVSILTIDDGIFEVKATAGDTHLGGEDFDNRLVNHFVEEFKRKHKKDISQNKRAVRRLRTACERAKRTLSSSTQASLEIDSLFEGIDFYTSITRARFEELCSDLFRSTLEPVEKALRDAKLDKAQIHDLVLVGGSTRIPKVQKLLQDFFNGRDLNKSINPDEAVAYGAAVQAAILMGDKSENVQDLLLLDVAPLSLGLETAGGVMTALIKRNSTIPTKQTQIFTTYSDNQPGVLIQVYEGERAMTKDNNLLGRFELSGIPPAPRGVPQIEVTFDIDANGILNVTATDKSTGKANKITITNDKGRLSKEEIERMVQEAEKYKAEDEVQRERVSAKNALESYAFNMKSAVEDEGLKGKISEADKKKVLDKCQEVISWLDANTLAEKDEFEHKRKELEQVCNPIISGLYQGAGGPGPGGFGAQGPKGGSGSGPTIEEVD
In short: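 HeLa extracts in M-PER lysis buffer at 5 mg total protein per mL. 500 μL samples took rabbit polyclonal anti-Hsp70 or goat IgG control, plus 1% DMSO or test compound at 50 μM final (5 mM stock). Rotated overnight at 4 °C, then 4 h on protein A/G Sepharose. Washed in PBS pH 7.4, eluted in SDS dye, run on 4–15% Tris-Tricine gel, immunoblotted for Hsp70 and Bag3 with chemiluminescence detection. Triplicate, quantification averaged.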

[10] = tested on: FoxM1, HuR, p21, p27 in MCF7 breast cancer cells; assay: Western blot of cancer signaling proteins in MCF7 cells; type: cell-based
[11] = tested on: OPM2; assay: Luciferase viability assay, multiple myeloma line OPM2; type: cell-based, Human; details: 72 hours
In short: as §1

[12] = target: Bag3 (Homo sapiens) (UniProt O95817); details: cited from earlier work
Bag3 (Homo sapiens), sequence (O95817 2-575): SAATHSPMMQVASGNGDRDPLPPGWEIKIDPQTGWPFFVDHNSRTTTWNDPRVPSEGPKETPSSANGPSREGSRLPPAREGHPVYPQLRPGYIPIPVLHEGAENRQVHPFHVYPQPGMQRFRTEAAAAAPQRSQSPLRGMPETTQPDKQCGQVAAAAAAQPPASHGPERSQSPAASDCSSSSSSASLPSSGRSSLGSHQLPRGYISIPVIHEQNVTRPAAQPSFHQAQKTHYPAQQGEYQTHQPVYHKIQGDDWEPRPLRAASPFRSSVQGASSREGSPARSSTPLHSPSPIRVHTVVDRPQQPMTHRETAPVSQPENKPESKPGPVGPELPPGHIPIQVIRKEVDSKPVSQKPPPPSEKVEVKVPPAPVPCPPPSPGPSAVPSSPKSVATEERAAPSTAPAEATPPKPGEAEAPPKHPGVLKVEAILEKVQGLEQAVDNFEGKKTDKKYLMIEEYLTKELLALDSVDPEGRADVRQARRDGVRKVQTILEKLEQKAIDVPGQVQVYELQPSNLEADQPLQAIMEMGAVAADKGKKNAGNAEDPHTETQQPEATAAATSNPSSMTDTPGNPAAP

[13] = MCF7 xenograft tumors, Western blot

Hsp70, sequence (P0DMV8 2-641): as the sequence (P0DMV8 2-641 limits assumed) above

Compound: CCn1c(=O)/c(=C2\Sc3cc(Cl)ccc3N2C)s/c1=C\c1scc[n+]1Cc1ccccc1.[Cl-] [JG-98]
sensitivity of OPM1 [1]: relatively less sensitive
tumor growth, MCF7 xenograft ([2]; 3 mg/kg intraperitoneal on days 0, 2 and 4, nude mice): limited tumor growth until day 6
HuR and FoxM1 in tumor samples [2, 13]: tended to be decreased
p21 in tumor samples [2, 13]: significantly elevated
activity against MCF7 [3]: sub-micromolar activity
weight loss ([4]; 0.3, 1, 3 mg/kg intraperitoneal twice a week for 2 weeks, NSG mice): < 10%
alanine aminotransferase and total bilirubin ([4]; after the final dose, markers of liver function): in the normal range
blood urea nitrogen (BUN) and creatinine levels ([4]; all three dosages, after the final dose, renal function): normal
tolerability ([4]; mouse, in vivo, ip): well tolerated
EC50 [5]: 4.5 µM and ~4.5 µM
activity against HeLa [6]: sub-micromolar activity
level in plasma ([7]; 3 mg/kg intraperitoneal, after 1 hour, NSG mice): ~ 70 nM
terminal half-life ([7]; all three doses (0.3, 1, 3 mg/kg) intraperitoneal, NSG mice): approximately 20 hours
stability in animals ([7]; compared with YM-01): more stable than YM-01
oral bioavailability ([7]; mice): not orally bioavailable
tumor growth, HeLa xenograft [8]: suppressed tumor growth
reduction of Hsp70-Bag3 interaction [9]: ~ 60%
levels of FoxM1 and HuR [10]: reduced
levels of the cell cycle inhibitors p27 and p21 [10]: increasing
sensitivity of OPM2 [11]: relatively less sensitive

Compound: Hsp70 (from UniProt P0DMV8)
Kd [12]: 0.03 µM

reduction of Hsp70-Bag3 interaction [9]: ~ 60%
Compound: YM-01 [reference compound]

Source: publication PMC4456214 (Molecular cancer therapeutics, 2015)
